# Source: ChEMBL document CHEMBL2417498, “Design and synthesis of 6,7-methylenedioxy-4-substituted phenylquinolin-2(1H)-one derivatives as novel anticancer agents that induce apoptosis with cell cycle arrest at G2/M phase” (Bioorg Med Chem, 2013)
# The source made the active and inactive calls. The rule behind the calls is not given here.
# How the values were obtained:
# [1] = Cytotoxicity against human H460 cells after 48 hrs by MTT assay; type: functional, cell-based; settings: NCI-H460, 48 h
# Outline: (§1)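 Log-phase tumour cells grown in RPMI-1640 with 10% FBS, penicillin/streptomycin and 1% L-glutamine at 37 °C, 5% CO2. Cells treated with vehicle or a range of concentrations for 48 h. Growth measured by MTT reduction, absorbance at 570 nm. IC50 is the concentration giving 50% proliferation inhibition, from 3 independent experiments.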
# [2] = Cytotoxicity against human Hep3B cells after 48 hrs by MTT assay; type: functional, cell-based, Hep 3B2
# Outline: (§2)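 Detroit 551 normal skin cells and Hep 3B hepatoma cells grown in DMEM with 10% FBS, penicillin/streptomycin and 1% L-glutamine at 37 °C, 5% CO2. Log-phase cells treated with vehicle or a range of concentrations for 48 h. MTT reduction read at 570 nm. IC50 (50% proliferation inhibition) taken from 3 independent experiments.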
# [3] = test system: SK-OV-3; assay: Cytotoxicity against human SKOV3 cells after 48 hrs by MTT assay; type: functional, cell-based; settings: SK-OV-3, 48 h; outline: as §1
# [4] = test system: HL-60; assay: Decrease in CDK1 expression in human HL60 cells after 24 hrs by Western blot analysis; type: functional, cell-based
# Outline: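 HL-60 cells treated 24 h at the indicated concentrations, harvested, lysed (30 min on ice, 12,000 g spin), protein by Bradford; samples run on 10% SDS-PAGE, transferred to nitrocellulose, immunodetected by chemiluminescence.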
# [5] = Cell cycle arrest in human H460 cells assessed as accumulation at G2/M phase at 2.5 uM after 24 hrs by propidium iodide staining-based FACS analysis (reference value: 10.73%); type: functional; settings: NCI-H460
# Outline: (§3)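 H460 cells treated 24 h with 1.0, 2.5 or 5.0 µM; washed in PBS, fixed overnight in 70% ice-cold ethanol at −20 °C, stained 30 min in the dark with 0.1% Triton X-100, 0.2 mg/mL RNase and 20 µg/mL propidium iodide; DNA content by flow cytometry, phase distribution from histogram modelling.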
# [6] = Cell cycle arrest in human H460 cells assessed as accumulation at S phase at 5 uM after 24 hrs by propidium iodide staining-based FACS analysis (reference value: 43.08%); type: functional; settings: NCI-H460; outline: as §3
# [7] = Cell cycle arrest in human H460 cells assessed as accumulation at G0/G1 phase at 5 uM after 24 hrs by propidium iodide staining-based FACS analysis (reference value: 46.19%); type: functional; settings: NCI-H460; outline: as §3
# [8] = Cell cycle arrest in human H460 cells assessed as accumulation at sub G1 phase at 1 uM after 24 hrs by propidium iodide staining-based FACS analysis (reference value: 3.07%); type: functional; settings: NCI-H460; outline: as §3
# [9] = test system: HL-60; assay: Cell cycle arrest in human HL60 cells assessed as accumulation at G2/M phase at 1 uM after 24 hrs by propidium iodide staining-based FACS analysis (reference value: 10.51%); type: functional
# [10] = test system: HL-60; assay: Cell cycle arrest in human HL60 cells assessed as accumulation at S phase at 1 uM after 24 hrs by propidium iodide staining-based FACS analysis (reference value: 49.69%); type: functional
# [11] = test system: HL-60; assay: Cell cycle arrest in human HL60 cells assessed as accumulation at S phase at 0.25 uM after 24 hrs by propidium iodide staining-based FACS analysis (reference value: 49.69%); type: functional
# [12] = test system: HL-60; assay: Cell cycle arrest in human HL60 cells assessed as accumulation at sub G1 phase at 0.5 uM after 24 hrs by propidium iodide staining-based FACS analysis (reference value: 0.35%); type: functional
# [13] = test system: HL-60; assay: Induction of apoptosis in human HL60 cells assessed as appearance of apoptotic bodies at 0.25 to 1 uM after 24 hrs by Hoechst 33258 staining-based microscopy; type: functional, cell-based
# Outline: (§4)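 HL-60 seeded at 1×10⁵ cells/well, treated 24 h with 0.25, 0.5 or 1.0 µM; nuclei stained 10 min with 5 µg/mL Hoechst 33258, PBS-washed twice, fixed 10 min in 4% PFA at 25 °C; apoptotic morphology imaged by fluorescence microscopy against 0.1% DMSO-treated cells.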
# [14] = test system: HL-60; assay: Induction of apoptosis in human HL60 cells assessed as appearance of nuclear fragmentation at 0.25 to 1 uM after 24 hrs by Hoechst 33258 staining-based microscopy; type: functional, cell-based; outline: as §4
# [15] = test system: Detroit 551; assay: Cytotoxicity against human Detroit 551 cells after 48 hrs by MTT assay; type: cell-based; settings: Detroit 551, 48 h; outline: as §2
smiles,measurement,setting,value
COc1ccc(-c2cc(=O)[nH]c3cc4c(cc23)OCO4)c(OC)c1,IC50,[1],900 nM
same,IC50,[2],1000 nM
same,IC50,[3],400 nM
same,Activity,[4],Dose-dependent effect
same,Activity,[5],71.6%
same,Activity,[6],22.4%
same,Activity,[7],9.37%
same,Activity,[8],10.8%
same,Activity,[9],40.54%
same,Activity,[10],46.99%
same,Activity,[11],46.76%
same,Activity,[12],27.86%
same,Activity,[13],Active
same,Activity,[14],Active
same,IC50,[15],> 25000 nM
